Activity calls are given as the source filed them. No cut-off for these calls is given here.
Tests used:
MCF7 [1] = test: Inhibition of epithelial-mesenchymal transition in human MCF7 cells assessed as decrease in N-cadherin expression level at 2 to 10 uM after 48 hrs by Western blot analysis; type: functional, cell-based
Procedure, shortened: (§1)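 MCF-7 cells in RPMI 1640 with 10% FBS, 37 °C, 5% CO2, exposed to no drug, 2 or 10 µM for 48 h. RIPA lysates, BCA quantitation, 8% SDS-PAGE, PVDF transfer, primary antibodies overnight 4 °C, secondary 2 h RT, ECL and densitometry for ZO-1, E-cadherin, N-cadherin, vimentin. Mean ± SD of 3 independent tests.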

HUVEC [2] = test: Cytotoxicity against HUVEC assessed as reduction in cell viability measured after 48 to 72 hrs by MTT assay; type: cell-based; details: human
Procedure, shortened: (§2)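 Cells seeded at 3 × 10^3 per well in 96-well plates, incubated overnight, then given fresh medium with a range of drug concentrations for 48 h or 72 h. MTT added (final 500 µg/mL) for 4 h, formazan dissolved in DMSO, absorbance at 570 nm; IC50 derived. Mean ± SD of 3 independent tests.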

PC-3 = test: Cytotoxicity against human PC3 cells assessed as reduction in cell viability measured after 48 to 72 hrs by MTT assay; type: cell-based; procedure, shortened: as §2
B16 = test: Antitumour activity against mouse B16 cells assessed as cell growth inhibition measured after 72 hrs by SRB assay; type: functional, cell-based; details: B16, 72 h
Procedure, shortened: (§3)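 Exponentially growing cells trypsinized, seeded at 5 × 10^4 cells/mL in 96-well plates, cultured overnight, then exposed to compounds for 72 h. Cells fixed with 10% TCA 1 h, stained with SRB 15 min, dye dissolved in Tris-HCl, absorbance read; 50% growth-inhibitory concentration calculated.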

HUVEC [3] = test: Antimigratory activity against HUVEC at 2 to 10 uM measured after 24 hrs by transwell assay; type: functional, cell-based; details: Homo sapiens
Procedure, shortened: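 Cells seeded on upper side of polycarbonate transwell filters in serum-free medium, drug at 0, 2 or 10 µM; complete serum-containing medium in lower chamber as chemoattractant. After 24 h migrated cells fixed in 4% paraformaldehyde 20 min, crystal violet stained 20 min, imaged and counted. Three independent experiments.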

HUVEC [4] = test: Reduction in VEGFR expression in HUVEC at 2 to 10 uM after 48 hrs by Western blot analysis; type: functional, cell-based; details: Homo sapiens
Procedure, shortened: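 HUVECs grown in RPMI 1640 with 10% FBS, 37 °C, 5% CO2; treated with no drug, 2 or 10 µM for 48 h. Lysed in RIPA with protease/phosphatase inhibitors on ice 30 min, protein by BCA, 8% SDS-PAGE, PVDF transfer, milk block, primary antibody overnight 4 °C, secondary 2 h RT; ECL detection, densitometry. Probed VEGF-R, FAK, p-FAK, SHC.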

HET-1A = test: Cytotoxicity against human HET-1A cells assessed as reduction in cell viability measured after 48 to 72 hrs by MTT assay; type: cell-based; procedure, shortened: as §2
MDA-MB-231 = test: Cytotoxicity against human MDA-MB-231 cells assessed as reduction in cell viability measured after 48 to 72 hrs by MTT assay; type: cell-based; procedure, shortened: as §2
[5] = Solubility of the compound in water; type: physicochemical; details: buffer
MCF7 [6] = test: Inhibition of epithelial-mesenchymal transition in human MCF7 cells assessed as decrease in vimentin expression level at 2 to 10 uM after 48 hrs by Western blot analysis; type: functional, cell-based; procedure, shortened: as §1
A549 = test: Antitumour activity against human A549 cells assessed as cell growth inhibition measured after 72 hrs by SRB assay; type: functional, cell-based; details: A549, 72 h; procedure, shortened: as §3
[7] = Toxicity in nude mouse xenografted with human MCF7 cells assessed as liver edema at 22.5 to 45 mg/kg/day, ip administered for 21 days by HE staining analysis; type: organism-based; details: in vivo, 504 h
[8] = Toxicity in nude mouse xenografted with human MCF7 cells assessed as effect on kidney morphological changes at 22.5 to 45 mg/kg/day, ip administered for 21 days by HE staining analysis; type: organism-based; details: in vivo, 504 h

IC50 (B16): 17.9 µM
solubility [5]: Soluble
IC50 (A549): 23.2 µM
SMILES: COc1cc2c(cc1O)CC[C@@H]1[C@@H]2CC[C@]2(C)C(=O)/C(=C/c3ccc(Cl)cc3)C[C@@H]12
inhibition (MCF7 [1]): Active
Activity (HUVEC [2]): Toxic
Activity (PC-3): Toxic
Activity (HUVEC [3]): Active
inhibition (HUVEC [4]): Active
IC50 (HET-1A): > 100 µM
IC50 (MDA-MB-231): 78.6 µM
inhibition (MCF7 [6]): Active
Activity [7]: Toxic
Activity [8]: Non-Toxic

— ChEMBL document CHEMBL4393712, “Discovery of chalcone-modified estradiol analogs as antitumour agents that Inhibit tumour angiogenesis and epithelial to mesenchymal transition” (Eur J Med Chem, 2019)
